Reference: article PMC7557227 (ACS Omega, 2020)

Columns and labels:
PARP1 = PARP1 (Homo sapiens, UniProt P09874); test: PARP enzymatic assay; format: biochemical; details: read-out: IC50 PARP1; dose response 1 nM to 1 mM
PARP3 = molecular target: T1, PARP3 (Homo sapiens, UniProt Q9Y6F1); test: PARP enzymatic assay; format: biochemical; details: for Inhibition of PARP3, mean (panel): 10 μM, 0 equals no inhibition, 100 total inhibition, N = 5 (Table 5); for IC50: read-out: IC50 PARP3, dose response 1 nM to 1 mM; for PARP3 inhibition at 1 μM: from dose response data
T1 sequence (Q9Y6F1 1-533): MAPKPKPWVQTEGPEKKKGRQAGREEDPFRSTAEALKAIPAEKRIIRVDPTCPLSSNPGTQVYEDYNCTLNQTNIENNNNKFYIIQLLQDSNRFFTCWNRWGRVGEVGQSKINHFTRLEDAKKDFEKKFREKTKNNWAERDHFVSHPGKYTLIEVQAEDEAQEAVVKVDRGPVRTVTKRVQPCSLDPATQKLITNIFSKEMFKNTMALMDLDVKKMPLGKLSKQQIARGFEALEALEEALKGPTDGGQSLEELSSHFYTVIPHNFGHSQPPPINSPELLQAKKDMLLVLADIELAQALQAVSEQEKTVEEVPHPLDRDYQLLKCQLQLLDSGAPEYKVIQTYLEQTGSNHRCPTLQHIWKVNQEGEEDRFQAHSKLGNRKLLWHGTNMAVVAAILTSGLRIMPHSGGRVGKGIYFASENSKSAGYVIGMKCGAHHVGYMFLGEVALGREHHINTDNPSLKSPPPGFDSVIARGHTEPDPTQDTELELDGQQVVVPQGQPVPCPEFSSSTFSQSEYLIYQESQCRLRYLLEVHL

PARP16 = molecular target: T2, PARP16 (Homo sapiens, UniProt Q8N5Y8); test: Modified PARP enzymatic assay with IRE-1 as substrate, PARP16; format: biochemical; details: for PARP16 inhibition at 1 μM: from dose response data; for Selectivity: greater IC50 potency for PARP16 compared with PARP3: ratio of IC50 values, in vitro; for IC50: read-out: IC50 PARP16, dose response 1 nM to 1 mM
T2 sequence (Q8N5Y8 1-322): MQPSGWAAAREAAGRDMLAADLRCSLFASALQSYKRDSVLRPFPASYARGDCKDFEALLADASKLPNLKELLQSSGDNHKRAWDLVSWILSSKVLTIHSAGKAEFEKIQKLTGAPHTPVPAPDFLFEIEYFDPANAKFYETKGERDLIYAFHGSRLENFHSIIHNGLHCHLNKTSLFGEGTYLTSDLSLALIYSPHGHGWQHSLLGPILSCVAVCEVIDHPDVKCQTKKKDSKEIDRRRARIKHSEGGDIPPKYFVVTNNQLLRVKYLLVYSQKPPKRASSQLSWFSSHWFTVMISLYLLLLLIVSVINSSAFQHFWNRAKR

[1] = system: F508del-CFTR in BHK cells; test: HTS F508del-CFTR correction assay; format: cell-based, hamster; details: 24 h treatment
[2] = system: F508del-CFTR in BHK cells; details: cited from earlier work
PARP2 = test: PARP enzymatic assay, PARP2; format: biochemical; details: 10 μM; 0 equals no inhibition, 100 total inhibition; N = 5 (Table 5)
Method in brief: (§1)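 Commercial recombinant PARP2, PARP4, PARP-5a and PARP-5b were assayed with a chemiluminescent universal PARP kit on histone-coated strip wells, following the manufacturer's protocol. Anchored histones served as the ADP-ribosylation substrate. Inhibition was read as loss of chemiluminescent signal.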

PARP4 = PARP4 (Homo sapiens, UniProt Q9UKK3); test: PARP enzymatic assay, PARP4; format: biochemical; details: 10 μM; 0 equals no inhibition, 100 total inhibition; N = 5 (Table 5)
PARP4, sequence (Q9UKK3 whole entry, species assumed): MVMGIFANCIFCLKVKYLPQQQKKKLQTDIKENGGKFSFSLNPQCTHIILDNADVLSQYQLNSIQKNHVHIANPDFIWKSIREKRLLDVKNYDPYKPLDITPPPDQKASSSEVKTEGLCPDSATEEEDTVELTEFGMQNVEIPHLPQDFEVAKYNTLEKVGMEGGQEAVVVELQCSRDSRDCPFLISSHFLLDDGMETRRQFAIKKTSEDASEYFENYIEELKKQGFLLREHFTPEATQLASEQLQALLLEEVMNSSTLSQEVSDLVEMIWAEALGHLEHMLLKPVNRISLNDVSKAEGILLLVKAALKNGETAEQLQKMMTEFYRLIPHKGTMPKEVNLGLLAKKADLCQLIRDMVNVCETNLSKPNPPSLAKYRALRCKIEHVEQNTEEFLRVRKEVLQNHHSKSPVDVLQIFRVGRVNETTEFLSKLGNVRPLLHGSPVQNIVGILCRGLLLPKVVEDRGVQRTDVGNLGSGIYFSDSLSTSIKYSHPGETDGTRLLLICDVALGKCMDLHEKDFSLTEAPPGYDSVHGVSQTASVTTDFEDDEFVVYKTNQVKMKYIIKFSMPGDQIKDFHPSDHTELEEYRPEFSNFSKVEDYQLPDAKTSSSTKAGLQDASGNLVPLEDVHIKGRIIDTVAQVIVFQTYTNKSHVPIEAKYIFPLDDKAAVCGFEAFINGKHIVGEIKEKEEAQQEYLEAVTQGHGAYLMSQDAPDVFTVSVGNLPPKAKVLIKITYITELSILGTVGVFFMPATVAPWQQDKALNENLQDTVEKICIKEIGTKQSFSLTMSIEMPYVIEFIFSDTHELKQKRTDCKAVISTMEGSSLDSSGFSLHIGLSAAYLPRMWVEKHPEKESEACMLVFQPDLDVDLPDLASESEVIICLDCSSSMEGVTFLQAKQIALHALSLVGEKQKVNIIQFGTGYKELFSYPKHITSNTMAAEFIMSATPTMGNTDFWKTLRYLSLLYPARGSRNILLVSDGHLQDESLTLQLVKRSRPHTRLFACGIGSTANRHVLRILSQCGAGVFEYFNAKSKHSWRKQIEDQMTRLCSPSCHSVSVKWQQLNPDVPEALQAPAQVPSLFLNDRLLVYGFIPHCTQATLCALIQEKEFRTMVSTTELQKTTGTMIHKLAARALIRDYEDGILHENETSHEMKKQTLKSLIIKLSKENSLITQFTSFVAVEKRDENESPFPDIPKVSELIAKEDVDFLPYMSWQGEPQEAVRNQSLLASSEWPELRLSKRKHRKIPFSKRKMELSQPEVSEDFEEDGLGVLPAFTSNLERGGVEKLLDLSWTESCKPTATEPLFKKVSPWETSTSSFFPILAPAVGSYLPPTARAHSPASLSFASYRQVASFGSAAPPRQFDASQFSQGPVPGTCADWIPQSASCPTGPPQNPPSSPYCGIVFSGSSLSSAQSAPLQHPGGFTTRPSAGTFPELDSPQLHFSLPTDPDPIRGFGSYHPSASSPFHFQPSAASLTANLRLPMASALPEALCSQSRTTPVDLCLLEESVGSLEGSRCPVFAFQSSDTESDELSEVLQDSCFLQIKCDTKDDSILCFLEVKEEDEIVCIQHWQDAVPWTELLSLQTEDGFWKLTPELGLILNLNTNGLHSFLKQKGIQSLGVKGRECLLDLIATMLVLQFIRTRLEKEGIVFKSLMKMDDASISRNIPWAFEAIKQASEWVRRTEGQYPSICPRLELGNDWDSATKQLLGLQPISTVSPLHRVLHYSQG
Method in brief: as §1

PARP5 = test: PARP enzymatic assay, PARP5; format: biochemical; details: 10 μM; 0 equals no inhibition, 100 total inhibition; N = 5 (Table 5)
Method in brief: as §1

TANKYRASE1 = molecular target: T3, TANKYRASE1 (Homo sapiens, UniProt O95271); test: PARP enzymatic assay, TANKYRASE1; format: biochemical; details: 10 μM; 0 equals no inhibition, 100 total inhibition; N = 5 (Table 5)
T3 sequence (O95271 1-1327): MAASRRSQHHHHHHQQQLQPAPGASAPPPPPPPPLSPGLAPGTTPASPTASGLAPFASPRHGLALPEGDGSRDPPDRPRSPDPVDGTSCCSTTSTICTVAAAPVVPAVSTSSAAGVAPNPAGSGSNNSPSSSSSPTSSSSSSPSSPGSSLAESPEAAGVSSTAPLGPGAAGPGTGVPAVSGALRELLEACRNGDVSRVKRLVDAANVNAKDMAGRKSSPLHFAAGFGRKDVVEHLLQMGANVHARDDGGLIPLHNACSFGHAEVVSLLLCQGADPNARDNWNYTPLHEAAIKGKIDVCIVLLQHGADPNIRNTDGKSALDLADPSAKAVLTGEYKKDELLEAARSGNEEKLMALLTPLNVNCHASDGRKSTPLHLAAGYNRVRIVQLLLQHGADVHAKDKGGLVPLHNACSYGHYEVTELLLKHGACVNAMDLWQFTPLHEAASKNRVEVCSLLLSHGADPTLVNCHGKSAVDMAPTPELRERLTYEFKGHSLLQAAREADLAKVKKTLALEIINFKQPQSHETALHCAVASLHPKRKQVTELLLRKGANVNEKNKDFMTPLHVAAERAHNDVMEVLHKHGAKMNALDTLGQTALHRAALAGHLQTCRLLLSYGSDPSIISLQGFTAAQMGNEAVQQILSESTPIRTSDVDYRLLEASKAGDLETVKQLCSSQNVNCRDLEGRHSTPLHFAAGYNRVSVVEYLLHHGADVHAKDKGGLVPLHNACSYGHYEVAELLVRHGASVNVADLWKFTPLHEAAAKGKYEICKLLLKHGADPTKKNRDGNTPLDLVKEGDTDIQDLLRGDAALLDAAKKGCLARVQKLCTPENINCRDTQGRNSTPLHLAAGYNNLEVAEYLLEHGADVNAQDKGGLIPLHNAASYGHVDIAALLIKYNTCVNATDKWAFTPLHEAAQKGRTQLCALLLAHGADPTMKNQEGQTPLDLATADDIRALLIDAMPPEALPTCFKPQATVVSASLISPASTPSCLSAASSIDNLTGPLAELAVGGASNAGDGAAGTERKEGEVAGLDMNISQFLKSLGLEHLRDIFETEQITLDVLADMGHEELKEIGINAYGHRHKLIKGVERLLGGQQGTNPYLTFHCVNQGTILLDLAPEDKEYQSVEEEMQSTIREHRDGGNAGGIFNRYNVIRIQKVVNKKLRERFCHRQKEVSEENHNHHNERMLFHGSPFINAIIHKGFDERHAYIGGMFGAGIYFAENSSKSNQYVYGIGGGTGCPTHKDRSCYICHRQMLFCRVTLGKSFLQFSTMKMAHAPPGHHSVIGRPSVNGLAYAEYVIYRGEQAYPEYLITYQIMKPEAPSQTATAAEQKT
Method in brief: (§2)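 Recombinant human PARP-5a (tankyrase 1) and PARP-5b (tankyrase 2) were obtained commercially. Inhibition was measured with a universal chemiluminescent PARP kit according to the manufacturer's protocol. Anchored histone proteins coated on strip wells served as the ADP-ribosylation substrate.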

TANKYRASE 2 = molecular target: T4, TANKYRASE 2 (Homo sapiens, UniProt Q9H2K2); test: PARP enzymatic assay, TANKYRASE 2; format: biochemical; details: 10 μM; 0 equals no inhibition, 100 total inhibition; N = 5 (Table 5)
T4 sequence (Q9H2K2 1-1166): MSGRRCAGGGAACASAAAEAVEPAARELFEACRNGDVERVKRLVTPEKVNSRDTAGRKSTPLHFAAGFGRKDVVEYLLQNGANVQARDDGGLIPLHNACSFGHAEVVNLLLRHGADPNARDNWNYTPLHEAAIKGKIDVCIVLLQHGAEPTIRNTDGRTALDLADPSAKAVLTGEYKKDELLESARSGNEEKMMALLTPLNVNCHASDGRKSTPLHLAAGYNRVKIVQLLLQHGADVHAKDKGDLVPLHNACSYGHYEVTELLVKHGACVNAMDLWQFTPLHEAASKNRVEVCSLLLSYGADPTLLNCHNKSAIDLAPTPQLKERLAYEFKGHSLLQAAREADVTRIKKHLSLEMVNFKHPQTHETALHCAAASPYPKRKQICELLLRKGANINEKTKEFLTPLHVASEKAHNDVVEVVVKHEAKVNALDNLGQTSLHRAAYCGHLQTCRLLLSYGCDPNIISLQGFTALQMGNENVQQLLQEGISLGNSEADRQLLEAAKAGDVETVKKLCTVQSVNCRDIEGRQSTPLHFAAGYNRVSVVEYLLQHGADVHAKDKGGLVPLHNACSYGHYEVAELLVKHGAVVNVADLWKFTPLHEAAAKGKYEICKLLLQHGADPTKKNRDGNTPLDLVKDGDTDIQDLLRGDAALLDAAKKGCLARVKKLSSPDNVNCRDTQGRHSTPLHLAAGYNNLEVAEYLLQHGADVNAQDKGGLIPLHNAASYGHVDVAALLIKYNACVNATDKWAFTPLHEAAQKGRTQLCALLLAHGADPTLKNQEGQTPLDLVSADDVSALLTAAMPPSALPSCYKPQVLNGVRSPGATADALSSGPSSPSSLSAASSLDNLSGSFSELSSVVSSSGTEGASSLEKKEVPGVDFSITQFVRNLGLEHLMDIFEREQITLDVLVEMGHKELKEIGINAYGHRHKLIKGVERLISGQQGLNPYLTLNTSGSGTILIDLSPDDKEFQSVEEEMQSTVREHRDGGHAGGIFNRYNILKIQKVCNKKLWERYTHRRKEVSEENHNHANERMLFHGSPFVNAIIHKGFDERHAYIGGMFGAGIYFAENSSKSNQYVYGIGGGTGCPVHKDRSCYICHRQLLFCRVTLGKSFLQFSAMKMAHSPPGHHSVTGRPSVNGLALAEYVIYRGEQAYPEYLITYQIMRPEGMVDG
Method in brief: as §2

[3] = system: F508del-CFTR in BHK cells; test: FMP functional F508del-CFTR correction assay; format: cell-based, hamster; details: 1 μM each, 24 h pretreatment, forskolin + genistein, BHK cells (Figure 2C)
Method in brief: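 BHK cells expressing F508del-CFTR were seeded at 25 000 cells per well and treated with test compound (1 μM) for 24 h, then washed with PBS. Cells were loaded with a voltage-sensitive oxonol-derived FLIPR dye plus quencher in low-chloride gluconate/HEPES buffer (pH 7.4) containing genistein (50 μM) for 5 min at room temperature. Forskolin (10 μM) was added, and the mean initial fluorescence rate (Vmax) was expressed as % of VX809 response.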

[4] = 1 μM each, BHK cells (Figure 2B)
[5] = 10 μM each, BHK cells (Figure 2A)

PARP1, sequence (P09874 whole entry): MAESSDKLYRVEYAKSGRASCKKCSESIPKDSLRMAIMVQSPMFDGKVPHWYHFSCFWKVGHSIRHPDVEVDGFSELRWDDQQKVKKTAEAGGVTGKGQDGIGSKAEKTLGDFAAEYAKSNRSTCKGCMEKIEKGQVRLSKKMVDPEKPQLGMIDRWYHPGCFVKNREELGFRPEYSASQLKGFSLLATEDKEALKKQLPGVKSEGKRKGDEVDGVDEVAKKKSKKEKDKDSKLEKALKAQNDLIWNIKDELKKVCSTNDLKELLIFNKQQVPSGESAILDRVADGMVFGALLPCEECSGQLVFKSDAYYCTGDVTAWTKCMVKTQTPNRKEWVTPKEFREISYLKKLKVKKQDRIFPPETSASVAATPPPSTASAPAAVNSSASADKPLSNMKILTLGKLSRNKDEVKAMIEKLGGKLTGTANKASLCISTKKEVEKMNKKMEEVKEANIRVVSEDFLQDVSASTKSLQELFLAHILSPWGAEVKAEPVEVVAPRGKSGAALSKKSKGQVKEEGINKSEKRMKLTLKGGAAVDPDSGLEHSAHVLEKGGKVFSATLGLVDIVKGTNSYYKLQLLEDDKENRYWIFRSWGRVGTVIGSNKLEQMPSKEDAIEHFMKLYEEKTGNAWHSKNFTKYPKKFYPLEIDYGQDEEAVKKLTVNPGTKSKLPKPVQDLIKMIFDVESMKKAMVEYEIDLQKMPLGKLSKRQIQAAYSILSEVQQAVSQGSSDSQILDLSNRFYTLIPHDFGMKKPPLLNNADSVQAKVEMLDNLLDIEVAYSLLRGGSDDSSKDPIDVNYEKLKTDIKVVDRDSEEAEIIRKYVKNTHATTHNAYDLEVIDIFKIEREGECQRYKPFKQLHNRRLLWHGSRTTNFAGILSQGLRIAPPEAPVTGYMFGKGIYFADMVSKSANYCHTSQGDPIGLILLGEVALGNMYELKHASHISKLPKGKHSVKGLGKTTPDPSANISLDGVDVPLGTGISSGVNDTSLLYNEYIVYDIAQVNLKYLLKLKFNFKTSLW

IC50 (PARP1) [µM]	Inhibition of PARP3, mean (panel) (PARP3)	IC50 (PARP3) [µM]	PARP16 inhibition at 1 μM (PARP16) [%]	Selectivity: greater IC50 potency for PARP16 compared with PARP3 (PARP16) [fold]	IC50 (PARP16) [µM]	PARP3 inhibition at 1 μM (PARP3) [%]	Selectivity: greater IC50 potency for PARP16 compared with PARP3 (PARP16; listed as Latonduine A (1))	Inhibition of PARP4, mean (panel) (PARP4)	Inhibition of TAN1, mean (panel) (TANKYRASE1)	Inhibition of TAN2, mean (panel) (TANKYRASE 2)	Increase in relative PARP3/PARP16 IC50 potency compared with latonduine A (1) (PARP3) [fold]	Selectivity: greater IC50 potency for PARP3 compared with PARP16 (PARP3; ratio of IC50 values, in vitro) [fold]	Compound	F508del-CFTR corrector activity (surface expression) in HTS assay [1, 4]	F508del-CFTR corrector activity (surface expression) in HTS assay [1, 5]	EC50 in the F508del-CFTR trafficking screening assay [2]	Inhibition of PARP2, mean (panel) (PARP2)	Inhibition of PARP5, mean (panel) (PARP5)	Functional F508del-CFTR correction in FMP assay [3]
17.8	25.8	74.1	81	205	0.362								O=C1NCC(c2ccccn2)C(O)c2cc(Cl)c(Cl)cc21 (racemic) [compound 6, (±)-7,8-dichloro-5-hydroxy-4-(pyridin-2-yl)-2,3,4,5-tetrahydro-1H-benzo[c]azepin-1-one]	neither 5 or 6 alone shows corrector activity	neither compound 5 or 6 alone gives F508del-CFTR correction				
													Nc1nc2c(c(C(=O)O)n1)-c1c([nH]c(Br)c1Br)C(=O)NC2 [compound 2, latonduine B]			low nanomolar			
24.3	83.7	3.4	79	8	0.427	37	≈ 8 fold	18.3	11.7	10.1			latonduine A [compound 1]			low nanomolar	21.6	9.9	generates functional CFTR correction
20.1	95.6	3.1			296	39					768	96	O=C1NCC(c2ccccc2)C(O)c2ccccc21 (racemic) [compound 5, (±)-5-hydroxy-4-phenyl-2,3,4,5-tetrahydro-1H-benzo[c]azepin-1-one]	neither 5 or 6 alone shows corrector activity	neither compound 5 or 6 alone gives F508del-CFTR correction				
